Reference: ChEMBL document CHEMBL1130120, “N-arylpiperazinyl-N'-propylamino derivatives of heteroaryl amides as functional uroselective alpha 1-adrenoceptor antagonists” (J Med Chem, 1997)

Tests used:
[1] = target: T1, Alpha-1A adrenergic receptor (Oryctolagus cuniculus, UniProt O02824); experiment: Antagonistic activity against alpha 1A/1L receptor was assessed in a rabbit bladder neck functional assay; conditions: read-out: pA2 (converted)
T1 sequence (O02824 whole entry): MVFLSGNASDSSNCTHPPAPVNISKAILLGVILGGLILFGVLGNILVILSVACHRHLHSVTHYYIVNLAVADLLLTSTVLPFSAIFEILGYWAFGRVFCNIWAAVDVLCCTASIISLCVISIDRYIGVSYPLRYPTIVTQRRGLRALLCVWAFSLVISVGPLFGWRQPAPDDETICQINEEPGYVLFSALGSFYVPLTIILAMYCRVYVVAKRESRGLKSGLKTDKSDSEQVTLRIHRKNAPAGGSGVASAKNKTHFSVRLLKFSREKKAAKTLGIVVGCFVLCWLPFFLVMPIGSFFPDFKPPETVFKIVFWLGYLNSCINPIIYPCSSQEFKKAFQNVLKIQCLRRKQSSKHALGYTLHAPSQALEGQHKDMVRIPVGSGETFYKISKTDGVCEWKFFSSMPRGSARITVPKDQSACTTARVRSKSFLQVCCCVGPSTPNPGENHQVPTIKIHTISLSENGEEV

[2] = target: T2, Alpha-1A adrenergic receptor (Bos taurus, UniProt P18130); experiment: In vitro for the displacement of [3H]prazosin binding to bovine Alpha-1A adrenergic receptor
T2 sequence (P18130 whole entry): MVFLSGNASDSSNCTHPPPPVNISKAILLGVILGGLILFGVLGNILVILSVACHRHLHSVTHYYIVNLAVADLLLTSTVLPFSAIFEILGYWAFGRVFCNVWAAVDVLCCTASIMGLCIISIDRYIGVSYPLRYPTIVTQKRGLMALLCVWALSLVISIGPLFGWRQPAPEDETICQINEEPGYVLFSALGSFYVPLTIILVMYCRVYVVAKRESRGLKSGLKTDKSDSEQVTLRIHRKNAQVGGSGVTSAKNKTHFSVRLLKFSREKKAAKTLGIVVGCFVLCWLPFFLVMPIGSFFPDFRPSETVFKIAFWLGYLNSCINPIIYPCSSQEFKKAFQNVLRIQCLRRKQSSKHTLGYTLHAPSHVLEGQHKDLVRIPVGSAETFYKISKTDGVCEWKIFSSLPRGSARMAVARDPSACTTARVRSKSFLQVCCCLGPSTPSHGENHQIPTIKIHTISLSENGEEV

[3] = target: T3, Alpha-1D adrenergic receptor (Rattus norvegicus, UniProt P23944); experiment: Antagonistic activity against rat aorta for affinity estimates representative of the Alpha-1D adrenergic receptor; assay type: functional, tissue-based; conditions: read-out: pA2 (converted)
T3 sequence (P23944 whole entry): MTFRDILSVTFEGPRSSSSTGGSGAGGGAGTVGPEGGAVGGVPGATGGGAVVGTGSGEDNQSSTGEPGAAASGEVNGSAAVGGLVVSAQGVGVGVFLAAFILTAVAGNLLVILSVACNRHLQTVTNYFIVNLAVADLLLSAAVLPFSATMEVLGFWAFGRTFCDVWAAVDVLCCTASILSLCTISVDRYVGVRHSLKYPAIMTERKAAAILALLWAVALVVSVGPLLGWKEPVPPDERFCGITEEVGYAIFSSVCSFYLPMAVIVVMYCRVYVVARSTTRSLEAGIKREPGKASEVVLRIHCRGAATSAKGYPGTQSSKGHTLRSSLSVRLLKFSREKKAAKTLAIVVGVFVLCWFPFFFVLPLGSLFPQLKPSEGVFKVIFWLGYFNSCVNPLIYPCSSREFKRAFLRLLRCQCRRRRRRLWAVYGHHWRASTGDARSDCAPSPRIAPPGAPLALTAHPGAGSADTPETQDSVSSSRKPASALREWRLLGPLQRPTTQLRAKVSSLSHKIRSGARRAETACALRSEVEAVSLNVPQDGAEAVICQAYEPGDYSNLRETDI
Outline: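 Isolated smooth-muscle tissue with cumulative norepinephrine concentration–effect curves (rat aorta, human lower urinary tract). Affinity obtained by full Schild regression for some antagonists. […] Competitive, reversible interaction at a single subtype assumed.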

`COc1ccccc1N1CCN(CCCNc2c(C)c(=O)n(C)c(=O)n2C)CC1` was tested. Which Kb [1] did it give?
Its Kb is 3.98 nM.

And the Ki [2]?
Its Ki is 0.501 nM.

Which results are given for `COc1ccccc1N1CCN(CCC(=O)Nc2ccccc2C(=O)N(C)C)CC1`?
Kb [3]: 63.1 nM; Ki [2]: 1.58 nM

How did the Kb [1] turn out when `CNC(=O)c1cccnc1NCCCN1CCN(c2ccccc2OC)CC1` was run?
The Kb was 1 nM.

And the Kb [3]?
Its Kb is 3.16 nM.

How did the Kb [1] turn out when `CN(C)C(=O)c1cccnc1NCCCN1CCN(c2ccccc2C(F)(F)F)CC1` was run?
Its Kb is 12.6 nM.

What about the Kb [3] of the same molecule?
The Kb was 316 nM.

How did the Kb [1] turn out when `COc1cc(F)ccc1N1CCN(CCCNc2c(C(=O)N(C)C)cnc3c(C)cccc23)CC1` was run?
The Kb was 7.94 nM.

And the Kb [3]?
The Kb was 316 nM.

Which Kb [3] does the source give for `CCOc1ccccc1OCCNC1CCN(c2ncccc2C(=O)N(C)C)CC1` here?
Its Kb is 15.8 nM.

What about the Ki [2] of the same molecule?
Its Ki is 3.16 nM.

Which results are given for `Cc1ccc(N(CC2=NCCN2)c2cccc(O)c2)cc1` [PHENTOLAMINE]?
Kb [1]: 6.31 nM; Ki [2]: 0.794 nM

Which Kb [1] does the source give for `CN(C)C(=O)c1cccnc1NCCCN1CCN(c2ccccc2O)CC1` here?
The Kb was 5.01 nM.

What about the Kb [3] of the same molecule?
The Kb was 63.1 nM.

Which results are given for `COc1ccccc1N1CCN(CCCNc2ccncc2C(=O)N(C)C)CC1`?
Kb [1]: 12.6 nM; Kb [3]: 50.1 nM; Ki [2]: 0.794 nM

`CN(C)C(=O)c1cccnc1NCCCN1CCN(c2ccccc2OCC(F)(F)F)CC1` was tested. Which Kb [1] did it give?
Its Kb is 0.1 nM.

And the Kb [3]?
The Kb was 15.8 nM.

What does the source list for `CCOc1ccccc1N1CCN(CCCNc2ncccc2C(=O)N(C)C)CC1`?
Kb [1]: 0.501 nM; Kb [3]: 7.94 nM

`CN(C)C(=O)c1cccnc1NCCCN1CCN(c2ccccc2OCC(C)(C)C)CC1` was tested. Which Kb [3] did it give?
The Kb was 50.1 nM.

And the Ki [2]?
Its Ki is 0.794 nM.

What does the source list for `COc1ccccc1N1CCN(CCCNc2ncccc2C(=O)C(C)(C)C)CC1`?
Kb [3]: 6.31 nM; Ki [2]: 0.398 nM

What does the source list for `COc1ccc(N2CCN(CCCNc3ncccc3C(=O)N(C)C)CC2)c(OC)c1`?
Kb [1]: 31.6 nM; Kb [3]: 1000 nM

`COc1ccccc1N1CCN(CCCNc2ncc(C#N)cc2C(=O)N(C)C)CC1` was tested. Which Kb [1] did it give?
Its Kb is 0.794 nM.

What about the Kb [3] of the same molecule?
The Kb was 20 nM.

With `CN(C)C(=O)c1cccnc1NCCCN1CCN(c2ccccc2C2CC2)CC1` as the molecule, how does the Kb [1] read?
Its Kb is 0.631 nM.

What about the Kb [3] of the same molecule?
Its Kb is 63.1 nM.

Which Kb [1] does the source give for `COc1cc2nc(N3CCN(C(=O)C4CCCO4)CC3)nc(N)c2cc1OC` (racemic) [TERAZOSIN] here?
Its Kb is 20 nM.

And the Ki [2]?
Its Ki is 2.51 nM.

How did the Kb [1] turn out when `COc1cc(F)ccc1N1CCN(CCCNc2c(C(=O)N(C)C)cnc3nc(C)ccc23)CC1` was run?
Its Kb is 1.26 nM.

What about the Kb [3] of the same molecule?
Its Kb is 631 nM.

For `COc1ccccc1N1CCN(CCCNc2cccc(C)c2C(=O)N(C)C)CC1`, which Kb [1] is on record?
Its Kb is 3.16 nM.

What about the Kb [3] of the same molecule?
The Kb was 63.1 nM.

Which results are given for `COc1ccccc1N1CCN(CCCNc2ncccc2C(=O)C2CC2)CC1`?
Kb [1]: 0.501 nM; Kb [3]: 2 nM

Which Kb [1] does the source give for `COc1cc(C)ccc1N1CCN(CCCNc2ncccc2C(=O)N(C)C)CC1` here?
The Kb was 0.794 nM.

And the Kb [3]?
The Kb was 39.8 nM.

With `CN(C)C(=O)c1cnc2c(Cl)cccc2c1NCCCN1CCN(c2ccccc2OCC(F)(F)F)CC1` as the molecule, how does the Kb [1] read?
The Kb was 0.794 nM.

And the Kb [3]?
Its Kb is 126 nM.

How did the Kb [1] turn out when `CN(C)C(=O)c1cccnc1N1CCC(NCCOc2ccccc2OCC(F)(F)F)CC1` was run?
Its Kb is 1.58 nM.

What about the Kb [3] of the same molecule?
The Kb was 63.1 nM.

What about the Ki [2] of the same molecule?
Its Ki is 1.58 nM.

What does the source list for `CN(C)C(=O)c1cccnc1NCCCN1CCN(c2ccccc2OCC2CC2)CC1`?
Kb [1]: 0.158 nM; Kb [3]: 10 nM; Ki [2]: 0.0794 nM

What does the source list for `COc1ccccc1N1CCN(CCCNc2ncccc2C(N)=O)CC1`?
Kb [3]: 10 nM; Ki [2]: 0.126 nM

For `COc1ccccc1N1CCN(CCCNc2ccncc2C(=O)N(C(C)C)C(C)C)CC1`, which Kb [3] is on record?
Its Kb is 251 nM.

And the Ki [2]?
The Ki was 1.58 nM.

For `COc1cc(F)ccc1N1CCN(CCCNc2c(C(=O)N(C)C)c[nH]c3ccn[n+]2-3)CC1`, which Kb [1] is on record?
The Kb was 0.631 nM.

What about the Kb [3] of the same molecule?
The Kb was 100 nM.

`COc1ccccc1N1CCN(CCCSc2ccccc2C(=O)N(C)C)CC1` was tested. Which Kb [1] did it give?
Its Kb is 2 nM.

And the Kb [3]?
Its Kb is 12.6 nM.

Which results are given for `Cc1ccc(N2CCN(CCCNc3ncccc3C(=O)N(C)C)CC2)c(-n2cccc2)c1`?
Kb [1]: 0.02 nM; Kb [3]: 12.6 nM

For `CN(C)C(=O)c1cnc2c(c(C(C)(C)C)nn2C)c1NCCCN1CCN(c2ccccc2OCC(F)(F)F)CC1`, which Kb [1] is on record?
The Kb was 2.51 nM.

And the Kb [3]?
The Kb was 63.1 nM.

Which results are given for `CCCc1ccccc1N1CCN(CCCNc2ncccc2C(=O)N(C)C)CC1`?
Kb [1]: 0.2 nM; Kb [3]: 31.6 nM
